This is a sample that favours compounds with a hit; in the whole collection about 6.4% have one here.
Jurkat viability – cytotoxic compounds reducing Jurkat cell viability. Jurkat E6.1 viability, ATP luminescence, 48 h. inhibition, % at 4 µM. 56,000 compounds, 1.2% hits;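 active means inhibition above the mean inhibition of all tested compounds plus 3 SD, cut at about 28% in these data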
HUVEC prolif 384 – inhibitors of human endothelial cell proliferation | HUVEC proliferation, CellTiter-Glo luminescence, 72 h; active compounds read low | viability, % at 10 µM (by protocol) | 86,000 compounds, 1.1% hits;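 active means viability at or below 30%; inactive means viability above 30%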;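 further: 100% = median luminescence of DMSO-only cell control wells on each plate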
Fibroblast inh – blocks proliferation of human lung fibroblasts | LL 47 human lung fibroblast viability, ATP luminescence; active compounds read low | AID 719 | 85,000 compounds, 1.1% hits | viability, % at 10 µM;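 active means viability at or below 50% in the single dose screen; inactive means viability above 50%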;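 further: compound exposure lasted 72 h before the ATP readout; 100% = median luminescence of untreated cell-only wells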
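Benchmarks: Cell-only wells, no compound | Test system: LL 47 human lung fibroblasts, passage 12 or lower | Input: 1,150 cells/well | Measured by: CellTiter-Glo luminescence measuring cellular ATP | Medium: IMEM, 15% FBS supplement | Schedule: Overnight attachment after seeding, then 72 h compound exposure at 37 °C | Doses: Compound addition at 0.1% DMSO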
H69AR inhibit – blocks growth of human H69AR lung tumor cells; viability, % at 10 µM; H69AR lung tumor viability, ATP luminescence, 72 h; active compounds read low; 85,000 compounds, 6% hits; AID 598;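 active means viability at or below 40%; inactive means viability above 40%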;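 further: multidrug resistant small cell line overexpressing MRP-1 efflux transporter; 100% = mean luminescence of untreated control wells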
An asterisk follows results filed as active; . = not tested or not shown.

SMILES | Jurkat viability | HUVEC prolif 384 | Fibroblast inh | H69AR inhibit
C=C(C)COc1ccc(-c2[nH]ncc2-c2ccccc2)c(O)c1 | . | 38 | 94 | 39*
O=C(Cn1nnc(-c2ccccc2NC(=O)c2ccco2)n1)Nc1ccccc1 | -3 | 46 | 78 | 23*
Cc1ccc(OCC(O)Cn2c(=N)n(Cc3ccccc3)c3ccccc32)cc1 (configuration not stated) | . | 6.5* | 1.9* | 88
Cc1cc(N2CCCC2)nc(SCC(=O)c2ccccc2)n1 | . | 101 | 96 | 74
CCC(C)(C)NC(=O)C(c1ccc(F)cc1)N(Cc1ccco1)C(=O)c1cnccn1 (configuration not stated) | 0 | 92 | 99 | 91
O=C1NCCCC2c3cc(O)c4ccccc4c3OC12N1CCCCC1 (configuration not stated) | 20 | 3.4* | 106 | 20*
COc1ccccc1C(=O)N1CCNC(=O)C1CC(=O)Nc1cccc(C)c1 (configuration not stated) | . | 94 | 104 | 95
O=C(Nc1cccnc1)c1ccc(COc2ccccc2Cl)o1 | . | 45 | 80 | 60
CCc1nnc(NC(=O)c2ccc(S(=O)(=O)N(CC)Cc3ccccc3)cc2)o1 | 98* | 70 | 69 | 21*
COc1ccc(C(=O)CSc2nnc(Cc3ccccc3)o2)cc1 | 4 | 109 | 98 | 90
OC1(c2ccc(OC(F)F)cc2)CSC(=Nc2cccnc2)N1C1CC1 (configuration not stated) | . | 86 | 99 | 81
CCc1nc(N)c(C#N)c(-c2ccc(O)c(OC)c2)c1C | -3 | 102 | 102 | 82
O=C(NC1CCCCC1)N1CCCC(c2nc(-c3ccc(S(=O)(=O)N4CCCC4)cc3)no2)C1 (configuration not stated) | -1 | 88 | 88 | 35*
O=S(=O)(c1ccc(S(=O)(=O)N2CCCC2)cc1)N1CCCCCC1 | 4 | 95 | 102 | 95
CCCn1nnnc1SCC(=O)N(C(C)C)C(C)C | 9 | 98 | 93 | 88
CC(C)CCn1nnnc1C(c1ccc(F)cc1)N1CCC(C(N)=O)CC1 (configuration not stated) | 2 | 101 | 102 | 88
Clc1ccc(-n2nnnc2-c2ccccc2)cc1Cl | 4 | 92 | 98 | 98
COc1nc(N(C)C)nc(N(OC)S(=O)(=O)c2ccccc2Cl)n1 | 4 | 96 | 90 | 83
CC(C)(C)c1nn(-c2ccccc2)c2[nH]c(=O)c(CNc3ccc4c(c3)OCCO4)cc12 | . | 53 | 92 | 101
CCC(c1nnnn1Cc1ccccc1)N(Cc1ccco1)Cc1cc2cc(OC)ccc2[nH]c1=O (configuration not stated) | 17 | 74 | 84 | 16*
O=C1CC(c2ccncc2)c2cc3c(cc2N1)OCCO3 (configuration not stated) | -5 | 84 | 103 | 93
COc1ccc(-n2nc(C(=O)c3cccs3)cc(-c3nc4ccccc4[nH]3)c2=N)cc1 | . | 29* | 78 | 1.4*
CC(=O)CC1OC(=O)C(Br)=C1NCc1ccccc1 (configuration not stated) | 49* | . | . | .
COC(=O)[C@H](Cc1ccccc1)NC(=O)NCc1ccccc1OC | . | 94 | 98 | 84
COc1ccc(-c2cc(C(F)(F)F)n3nc(C(=O)NCc4ccco4)cc3n2)cc1 | -2 | 90 | 87 | 84
SMILES | Jurkat viability | HUVEC prolif 384 | Fibroblast inh | H69AR inhibit
Nc1ccc(C(=O)Nc2nc3ccccc3s2)cc1 | . | 89 | 99 | 70
CCOC(=O)C1CCCN(c2c(N3CCc4ccccc4C3)c(=O)c2=O)C1 (configuration not stated) | -4 | 107 | 117 | 88
CCOC(=O)C1=C(Cn2cnc3ccccc32)NC(=O)NC1c1ccc(OC)cc1 (configuration not stated) | . | 100 | 99 | 105
Cc1cc(/N=C/C=C2\N(C)c3ccccc3C2(C)C)n(CCC#N)n1 | -1 | 84 | 92 | 20*
CCOC(=O)c1oc2ccc(S(=O)(=O)Nc3ccc4c(c3)n(C)c(=O)n4C)cc2c1C | 44* | 92 | 81 | 66
O=C1CN(C(=O)COC(=O)c2ccccc2NC(=O)c2ccco2)c2ccccc2N1 | -2 | 82 | 91 | 80
CCOC(=O)CSC1=C(C#N)C(=O)NC(c2ccc(OC)c(OC)c2)S1 (configuration not stated) | . | 73 | 77 | 6.6*
Cc1ccccc1CN1C(=O)C(O)(CC(=O)c2ccncc2)c2ccccc21 (configuration not stated) | 11 | 67 | 103 | 19*
CCS(=O)(=O)N1CCN(Cc2ccncc2)CC1 | -5 | 100 | 102 | 101
CC(C)CCNC(=O)CN(C(=O)CCC(=O)Nc1ccccn1)c1ccc2c(c1)OCCO2 | . | 90 | 95 | 89
CCOc1ccc(-n2c(N)c(-c3nc4ccccc4[nH]3)sc2=S)cc1 | . | 54 | 74 | 22*
Cc1ccccc1C(=O)Nc1cccc(NC(=O)c2ccc(-c3ccc(Br)cc3)o2)c1 | . | 64 | 52 | 22*
Cc1ccc(N=Cc2c(O)n(-c3ccc4c(c3)OCO4)c(=O)c3ccccc23)cc1 | . | 21* | 72 | 9.1*
Cc1ccc2nc(NC(=O)CN(C)S(=O)(=O)c3cccc4nsnc34)sc2c1 | 11 | 29* | 25* | 12*
Cc1ccc(C)c(N2CCN(c3cc(C)nc4nnnn34)CC2)c1 | -13 | 97 | 100 | 97
Cc1ccc(OCC(=O)Nc2ccc(-c3nc4ncccc4o3)cc2)c(C)c1 | -6 | 71 | 97 | 33*
C=CCOC(=O)C1=C(C)NC(SC)=C(C#N)C1c1ccc(OCC)cc1 (configuration not stated) | 0 | 98 | 99 | 39*
CCOc1ccc2nc(NC(=O)Nc3cccs3)sc2c1 | -4 | 60 | 89 | 35*
CCOC(=O)C(C(=O)Nc1ccccc1C)C1CCCCC1 (configuration not stated) | . | 87 | 93 | 100
Cc1cc(C)n(-c2nc(N(c3ccccc3)c3ccccc3)nc(-n3nc(C)cc3C)n2)n1 | . | 37 | 38* | 12*
Cn1c(=O)c2c(nc(CN3CCN(Cc4ccccc4)CC3)n2Cc2ccccc2)n(C)c1=O | 4 | 98 | 98 | 60
CCN(CC)S(=O)(=O)c1ccc(N2CCN(S(=O)(=O)c3ccccc3C#N)CC2)nc1 | . | 92 | 92 | 38*
CC1(C)Cc2c(c(N3CCOCC3)nc3sc4c(=O)[nH]cnc4c23)CS1 | . | 65 | 93 | 43
O=C(Nc1cccnc1)c1ccc(COc2cc(Cl)ccc2Cl)o1 | . | 50 | 82 | 37*
CCCn1c(C)nc2c(c1=O)c1nc3ccccc3nc1n2CCc1ccccc1 | 6 | 109 | 103 | 80
SMILES | Jurkat viability | HUVEC prolif 384 | Fibroblast inh | H69AR inhibit
CCOC(=O)c1c(NC(=O)CN2CCCCC2)sc2c1CCCC2O (configuration not stated) | 11 | 73 | 92 | 20*
CCOc1ccccc1N1CCN(Cc2cccc(OC)c2O)CC1 | 4 | 108 | 101 | 88
c1ccc(-c2cc3c(N4CCOCC4)ncnc3s2)cc1 | 8 | 73 | . | 31*
Nc1ccccc1Nc1ccccc1 | . | 77 | 82 | 11*
C#CCN1C(=O)C(O)(CC(=O)c2ccc3c(c2)OCCO3)c2ccccc21 (configuration not stated) | 0 | 81 | 100 | 35*
CCOC(=O)c1nc(S(C)(=O)=O)ncc1Cl | 100* | 78 | 65 | 1.6*

Screening data (PubChem BioAssay)
